SF-1 act = SF-1 (human) activation. Q13285. CHO-K1 Gal4-SF-1 LBD luciferase reporter; % increase over DMSO SF-1-specific signal. activation, % at 10 µM. actives 1.9% (n = 65,000);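 active means activation above the mean activation of all tested compounds plus 3 SD, cut at about 50% in these data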
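Assay system: CHO-K1 cells co-transfected with Gal4 DBD–human SF-1 LBD, 5xGal4 luciferase reporter / Input: 4,000 cells per well / Incubation: 20 h compound exposure at 37 °C after 1 h cell settling / Detection: SteadyLite luciferase luminescence / Control set: DMSO negative control and −SF1 background wells / Replication: one test per compound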
HEK293 NFkB inh = inhibitors of the PMA/ionomycin-induced NF-kB reporter in HEK293 cells; inhibition, % at 3 µM; HEK-293 NF-kB luciferase reporter, luminescence; actives 0.21% (n = 62,000);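 active means inhibition above the mean of all tested compounds plus 3 SD, cut at about 40% in these data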;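 further: 0% = stimulated DMSO wells and 100% = 10 µM reference inhibitor 5653914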
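Signal: luciferase luminescence; Material: HEK-293 cells with stable firefly luciferase reporter driven by four HIV NF-kB elements; Probe or stimulus: PMA with ionomycin; Replication: tested once; Times: 1 h compound pretreatment, then 16 h stimulation at 37 °C, 5% CO2; Benchmarks: DMSO and 10 µM reference inhibitor; Evaluation: per-plate % inhibition versus controls.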
Jurkat viability = cytotoxic compounds reducing Jurkat cell viability. Jurkat E6.1 viability, ATP luminescence, 48 h. inhibition, % at 4 µM. actives 1.2% (n = 56,000). AID 463;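 active means inhibition above the mean inhibition of all tested compounds plus 3 SD, cut at about 28% in these data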
MT1-MMP txn act = activates MT1-MMP transcription; HT1080 MT1-MMP promoter luciferase reporter, luminescence, overnight; stronger effect = higher value; activation factor at 10 µM; actives 0.16% (n = 86,000); AID 750;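 active means activation factor of at least 2 for MT1-MMP transcription at 10 µM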
RORa activator = activators of human nuclear receptor RORA | P35398 | CHO-K1 Gal4-RORA LBD luciferase reporter, luminescence; percent increase over mock-subtracted basal signal | activation, % at 10 µM | actives 1.5% (n = 65,000) | AID 560;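 active means activation above the mean of all tested compounds plus 3 SD, cut at about 49% in these data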;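 further: 0% = DMSO-treated RORA cells and 100% = added signal equal to DMSO minus mock-transfected cells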
Target sequence (P35398 whole entry, looked up, the tested form may be a part): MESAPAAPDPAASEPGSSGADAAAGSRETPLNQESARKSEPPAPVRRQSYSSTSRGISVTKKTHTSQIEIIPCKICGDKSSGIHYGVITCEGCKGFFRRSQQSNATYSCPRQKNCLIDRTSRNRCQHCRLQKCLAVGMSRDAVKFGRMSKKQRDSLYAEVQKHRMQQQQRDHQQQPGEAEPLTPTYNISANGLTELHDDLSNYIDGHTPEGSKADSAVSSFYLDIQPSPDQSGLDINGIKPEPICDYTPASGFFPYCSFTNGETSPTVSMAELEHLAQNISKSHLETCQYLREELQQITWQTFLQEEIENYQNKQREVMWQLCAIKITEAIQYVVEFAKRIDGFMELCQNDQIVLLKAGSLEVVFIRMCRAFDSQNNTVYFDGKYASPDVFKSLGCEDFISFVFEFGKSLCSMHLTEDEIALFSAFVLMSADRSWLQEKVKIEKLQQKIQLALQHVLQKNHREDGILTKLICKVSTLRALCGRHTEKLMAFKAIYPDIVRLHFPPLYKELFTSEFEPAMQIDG
Active calls of the source: *; x = no result given. A selection: hits, their analogues and other compounds. The true share with any hit is near 2.8%.

SMILES	SF-1 act	HEK293 NFkB inh	Jurkat viability	MT1-MMP txn act	RORa activator
COc1ccc(-c2noc(-c3ccco3)n2)cc1OC	50*	-40	5	1.1	44
Cc1nc(NC(=O)c2ccccc2)sc1-c1csc(N)n1	32	6	26	1.3	81*
CCOc1ccccc1CN(Cc1ccco1)S(=O)(=O)c1ccc(-n2cnnn2)c(OC)c1	-6	22	67*	1	22
CCOC(=O)c1c(C)c(C(=O)Nc2ccc3c(c2)OCCO3)c(C)n1CC	46	12	48*	1.1	11
COc1ccc(OCc2nc3ccccc3[nH]2)cc1	x	x	x	0.6	x
COc1ccc2oc(=O)c(C(=O)N3CCc4ccccc43)cc2c1	-7	14	-1	1.3	-11
O=C(COc1ccc(F)cc1)N1CCC(c2ccccc2)C1 (centres undefined)	x	x	x	2.1*	x
O=c1c2ccccc2nnn1CSc1nnc(COc2ccc(Cl)cc2)n1Cc1ccco1	56*	14	-3	1.1	-11
CC(CC(=O)O)NCC1COc2ccccc2O1 (centres undefined)	-5	14	-3	x	-29
COCC(C)NC(=O)NC1(C(F)(F)F)Oc2ccc(Cl)cc2O1 (centres undefined)	13	20	x	1.1	-11
Cc1ccc(C)c(-n2c(SCC(N)=O)nnc2-c2ccccn2)c1	0	17	2	1.2	-6
CCN(CC)c1nc(C#N)cc(-c2ccc(OC)cc2)n1	19	38	41*	1.2	14
O=C(Nc1ccc2c(c1)oc1ccccc12)N1CCOCC1	52*	-19	3	1.6	27
COc1ccc(OC)c(C2C(C(=O)c3cc4ccccc4o3)=C(O)C(=O)N2c2cc(C)on2)c1 (centres undefined)	15	11	-1	1.1	10
Cc1ccccc1OCC(=O)N(Cc1cccs1)C1CCS(=O)(=O)C1 (centres undefined)	28	5	-2	1.2	-6
Cc1ccnc(SCC(=O)Nc2sc3c(c2C#N)CCCC3)n1	-76	24	90*	1	-46
O=c1cc2c(n[nH]1)CCCC2	-2	-4	-2	1	-17
CCN(CC)CC(=O)Nc1nc(-c2ccc(Cl)cc2)cs1	x	x	x	1.2	x
Cc1c(C(=O)NCc2ccco2)sc2nc(-c3ccccc3)cn12	52*	-5	6	1.1	87*
O=S(=O)(Cc1ccc(Cl)cc1)NCC1CCCO1 (centres undefined)	-13	2	4	1.1	-36
O=C1CC(Nc2ccc(N3CCOCC3)cc2)C(=O)N1C1CCCCC1 (centres undefined)	1	14	x	1.1	7
CC(=O)c1sc(NC(=O)c2ccco2)nc1-c1ccccc1	70*	-8	-1	1.2	40
C=CCOC(=O)C1=C(C)Nc2ncnn2C1c1cc(Br)ccc1F (centres undefined)	-3	0	15	0.9	10
Cc1ccc2c(C(=O)CN3CCN(C4CCCCC4)CC3)c(C)[nH]c2c1	1	12	9	1.2	-1
CC(C)Cc1cc(C(=O)Nc2sc3c(c2C#N)CCCC3)no1	15	7	0	1.2	41
SMILES	SF-1 act	HEK293 NFkB inh	Jurkat viability	MT1-MMP txn act	RORa activator
O=C(c1ccccc1Cl)N1CCC(c2nc3c(nnn3Cc3ccco3)c(=O)[nH]2)CC1	-21	6	4	1.1	-21
CN1CCN(CCC(=O)Nc2ccc3c(c2)OCO3)CC1	x	x	x	1.3	x
Cc1cccc2cc(C#N)c(SCC(=O)N3CC(=O)Nc4ccccc43)nc12	-64	30	99*	0.7	-41
N=c1ccn(Cc2ccc(Cl)c(Cl)c2)cc1	6	13	30*	1.1	-16
Cn1ncc2c(Nc3ccc(-c4ccccc4)cc3)ncnc21	60*	8	35*	1.6	43
CCn1ncc(C2=NOC(C(=O)NCc3ccc(OC)cc3)C2)c1C (centres undefined)	24	12	39*	1.1	13
COc1ccccc1-c1cc(C(F)(F)F)nc(S(=O)(=O)CCCC(=O)N2CCOCC2)n1	-37	-5	62*	x	-35
O=C(Nc1ccc(N2CCN(C(=O)c3ccc(Cl)cc3)CC2)cc1)c1cccnc1	8	5	-15	0.9	-4
COc1cccc(-c2cc(C(=O)Nc3cccc(O)c3)no2)c1	-5	20	49*	0.9	-24
CN(C)c1ccc(-c2ccccc2)nn1	26	-6	x	1.2	56*
Cc1ccc(-c2nc(-c3ccccn3)no2)cc1	-92	80*	35*	x	-90
O=C(COC(=O)CCOc1ccccc1)Nc1ccc(Cl)cn1	1	3	-3	1	-14
c1ccc(-n2ncc3c(NCC4CCCO4)ncnc32)cc1 (centres undefined)	81*	x	x	1.5	57*
CCOc1ccc2nc(NC(=O)c3cnccn3)sc2c1	19	-30	-3	0.7	86*
Cc1ccc(C(=O)/C=C/Nc2ccccc2C(N)=O)o1	63*	-4	-2	0.9	34
CCOc1ccc(Cl)cc1S(=O)(=O)n1cnc2ccccc21	26	11	51*	1.2	-18
Cc1c(C(=O)NCc2cccnc2)sc2nc(-c3ccc(F)cc3)cn12	-1	9	14	1.2	44
Cc1cccc(OCC(=O)Nc2cc(C)on2)c1	x	x	x	1.3	x
CCCCc1n[nH]c2c1/C(=N/O)CC(c1ccccc1)C2 (centres undefined)	12	13	x	1.3	16
CNc1nc(C)c(C(=O)OCc2ccccc2)s1	9	5	66*	1.6	35
Cc1ccc(C(=O)Nc2ncc(Cc3ccccc3)s2)o1	61*	-37	7	1.4	-12
CC(=O)Nc1cnc(NC(=O)c2cccc(F)c2)cc1C	76*	-19	x	1.6	22
COc1ccc(NC(=O)c2ccc3nccnc3c2)cc1	x	x	x	1.7	x
O=C(Nc1cccc(O)c1)c1cnn2cccnc12	x	x	x	1.4	x
Cc1cc(NC(=O)c2ccco2)ncc1NC(=O)Cc1ccccc1	41	5	11	1.9	57*
SMILES	SF-1 act	HEK293 NFkB inh	Jurkat viability	MT1-MMP txn act	RORa activator
CCCCc1noc2c1/C(=N\O)CC(c1ccccc1)C2 (centres undefined)	32	0	11	1.3	72*
COC(=O)c1ccc(N2CCN(C)CC2)c(NC(=O)c2cc3ccccc3o2)c1	-16	-11	0	1.1	6
CC(C)C(=O)Nc1ccc2oc(-c3cc(F)c(F)cc3Cl)nc2c1	x	x	x	1.4	x
O=C(O)CNS(=O)(=O)c1ccc(Br)s1	-27	14	3	0.9	-1
Cc1cccc(-c2c3c(=O)n(C)c(=O)n(C)c3cn2-c2ccc(O)cc2)c1	-2	10	-3	1	14
CCOc1ccc(Nc2oc(-c3ccc(Cl)cc3)nc2C#N)cc1	x	x	x	1.7	x
CCc1nnc(NC(=O)c2ccc(COc3ccccc3)o2)s1	0	10	4	1	12
N#Cc1c(NC(=O)c2cc(C3CC3)on2)sc2c1CCC2	80*	9	3	1.1	26
CCCc1[nH]nc2c1C(c1cccnc1)C(C#N)=C(N)O2 (centres undefined)	6	14	-13	1	-4
O=C(c1ccc2c(c1)OCO2)N1CCCc2ccccc21	-2	14	11	1.5	4

Screening data: PubChem BioAssay, several laboratories
